Data on seven compounds can be found in ChEMBL document CHEMBL1124333, “Prostaglandin photoaffinity probes: synthesis and biological activity of azide-substituted 16-phenoxy- and 17-phenyl-PGF2 alpha prostaglandins” (J Med Chem, 1989).

Experiment [1] is described as follows: Relative ratio in comparison with PGF2-alpha in ovine luteal cells. In kind it is cell-based.
The target of experiment [2] is T1, Prostaglandin F2-alpha receptor (Bos taurus, UniProt P37289). The experiment can be described thus: Binding potency towards Prostaglandin F2 alpha receptor (competitive binding) with natural [3H]-PGF 2 alpha in bovine corpora lutea plasma membranes (BCLM). The gist of the method: (§1)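 Bovine corpora lutea were homogenized in ice-cold 10 mM Tris-HCl pH 7.0 with 250 mM sucrose, 1 mM CaCl2, BSA, indomethacin, DTT and protease inhibitors. Membranes were pelleted at 17339g and resuspended at about 1-2 mg protein/mL. They were diluted 1:1 with serum-free culture medium and incubated 90 min, to equilibrium, with [3H]PGF2α and competitor.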

The nature of experiment [3]: Relative ratio in comparison with PGF2-alpha.
Experiment [4] concerns the target T1, Prostaglandin F2-alpha receptor. The experiment can be described thus: Binding potency towards PGF-2 alpha receptor (competitive binding) with natural [3H]-PGF 2 alpha in bovine corpora lutea plasma membranes (BCLM). In short, it runs like this: as §1
Experiment [5] in a line: Relative ratio in comparison with PGF2-alpha in bovine corpus lutea membranes. It counts as cell membranes.

The term IC50 denotes the concentration that inhibits the measured activity by half. Read a low IC50 as higher potency.

T1 sequence (P37289 whole entry): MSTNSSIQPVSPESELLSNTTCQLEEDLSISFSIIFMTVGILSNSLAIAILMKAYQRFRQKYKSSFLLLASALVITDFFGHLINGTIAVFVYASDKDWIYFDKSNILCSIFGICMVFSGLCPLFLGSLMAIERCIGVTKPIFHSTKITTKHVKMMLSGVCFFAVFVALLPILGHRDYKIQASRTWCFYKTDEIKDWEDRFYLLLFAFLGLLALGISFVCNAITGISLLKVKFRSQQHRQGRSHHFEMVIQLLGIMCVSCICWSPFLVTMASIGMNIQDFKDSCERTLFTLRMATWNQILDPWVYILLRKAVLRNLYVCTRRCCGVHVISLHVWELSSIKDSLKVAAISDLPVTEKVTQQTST

Consider `[N-]=[N+]=Nc1cc(O)cc(OC[C@H](O)/C=C/[C@@H]2[C@@H](C/C=C\CCCC(=O)O)[C@@H](O)C[C@H]2O)c1`, for which the Ratio in experiment [1] was determined as 250.

`[N-]=[N+]=Nc1ccc(CC[C@@H](O)/C=C/[C@@H]2[C@@H](C/C=C\CCCC(=O)O)[C@@H](O)C[C@H]2O)cc1I` showed an IC50 in experiment [2] of 68 µM. Also, in experiment [3], the Ratio was 490.

The compound `COC(=O)CCC/C=C\C[C@@H]1C(/C=C/[C@H](O)CCc2ccccc2)[C@H](O)C[C@@H]1O` (stereo not given in full) yielded an IC50 in experiment [4] of 50 µM. Besides, the Ratio in experiment [5] was determined as 360.

Consider `[N-]=[N+]=Nc1ccc(OC[C@H](O)/C=C/[C@@H]2[C@@H](C/C=C\CCCC(=O)O)[C@@H](O)C[C@H]2O)c(O)c1`, for which the Ratio in experiment [5] is 860. In experiment [2], this compound returned an IC50 of 120 µM.

As to `[N-]=[N+]=Nc1ccc(CC[C@H](O)/C=C/[C@@H]2[C@@H](C/C=C\CCCC(=O)O)[C@@H](O)C[C@H]2O)c(O)c1`, the Ratio was 1600 in experiment [5] and 140 in experiment [1]. The compound also displayed an IC50 in experiment [2] of 220 µM.

`[N-]=[N+]=Nc1ccc(CC[C@H](O)/C=C/[C@@H]2[C@@H](C/C=C\CCCC(=O)O)[C@@H](O)C[C@H]2O)cc1I`: the results for the Ratio in experiment [5] and in experiment [1] were 50 and 8.1, respectively. This compound came in with an IC50 in experiment [2] of 7 µM.

The compound `COC(=O)CCC/C=C\C[C@@H]1C(/C=C/[C@@H](O)CCc2ccccc2)[C@H](O)C[C@@H]1O` (stereo not given in full) displayed an IC50 in experiment [4] of 2 µM. For the same compound, in experiment [5], the Ratio came to 14.
